Laboratory results taken from ChEMBL document CHEMBL1132237, “Fluorination of 3-(3-(piperidin-1-yl)propyl)indoles and 3-(3-(piperazin-1-yl)propyl)indoles gives selective human 5-HT1D receptor ligands with improved pharmacokinetic profiles” (J Med Chem, 1999).

Assays:
[1] = target: T1, 5-hydroxytryptamine receptor 1B (Homo sapiens, UniProt P28222); assay: Agonist-induced [35S]GTP-gamma-S, binding in CHO cells stably transfected with human 5-hydroxytryptamine 1B receptor; assay type: functional, cell-based
Outline: (§1)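 [35S]GTPγS binding stimulated by agonist, measured in CHO cells stably transfected with the human 5-HT1D or 5-HT1B receptor. EC50 values are the logarithmic mean of 2–3 independent determinations. Maximum variance of individual log(EC50) values from the mean was 4%.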

[2] = target: T2, 5-hydroxytryptamine receptor 1D (Homo sapiens, UniProt P28221); assay: Efficacy was evaluated relative to human 5-hydroxytryptamine 1D receptor using [35S]GTP-gamma-S, as radioligand; assay type: functional
[3] = target: T1, 5-hydroxytryptamine receptor 1B; assay: Displacement of specific [3H]5-HT binding to cloned human 5-hydroxytryptamine 1B receptor expressed in CHO cells; assay type: cell-based
Outline: (§2)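 Radioligand binding to human 5-HT1D and 5-HT1B receptors stably expressed in CHO cells. Radioligand was used at approximately its KD for each receptor. IC50 values are the logarithmic mean of 2–5 independent determinations, each run in duplicate. Maximum variance from the mean of log(IC50) was 4%. Selectivity is IC50(1B)/IC50(1D).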

[4] = target: T2, 5-hydroxytryptamine receptor 1D; assay: Agonist-induced [35S]GTP-gamma-S, binding in CHO cells stably transfected with human 5-hydroxytryptamine 1D receptor; assay type: functional, cell-based; outline: as §1
[5] = target: Serotonin 1 receptors; 5-HT1B & 5-HT1D (Homo sapiens) (UniProt P28222+P28221); assay: Selectivity towards 5-HT1D and to that of 5-HT1B in CHO cells; assay type: cell-based; outline: as §2
[6] = target: T2, 5-hydroxytryptamine receptor 1D; assay: Displacement of specific [3H]5-HT binding to cloned human 5-hydroxytryptamine 1D receptor expressed in CHO cells; assay type: cell-based; outline: as §2
[7] = target: T1, 5-hydroxytryptamine receptor 1B; assay: Efficacy was evaluated relative to human 5-HT1B receptor using [35S]GTP-gamma-S, as radioligand; assay type: functional
[8] = tested on: Rattus norvegicus; assay: Oral absorption study in rat plasma obtained from cardiac blood samples after 0.5 hours of administration of 3 mg/kg orally; assay type: functional, organism-based; set-up: dose 3 mg/kg
Outline: (§3)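 Male Sprague–Dawley rats, fasted overnight and with no surgery, received 3 mg/kg orally as a 0.6 mg/mL solution in PEG 400:5 mM HCl (25:75 v/v). Terminal blood was taken from the heart and hepatic portal vein under isoflurane at 0.5 and 2 h, three rats per time point. Plasma drug was measured by electrospray mass spectrometry. Values are mean ± SEM.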

[9] = tested on: Rattus norvegicus; assay: Oral absorption study in rat plasma obtained from hepatic portal vein after 2 hours of administration of 3 mg/kg orally; assay type: functional, organism-based; set-up: dose 3 mg/kg; outline: as §3
[10] = pKa value by potentiometric method; assay type: physicochemical
Outline: (§4)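 Potentiometric titration in MeOH–H2O cosolvent with ionic strength set by 0.15 M KCl. Three titrations at different water/cosolvent ratios gave psKa values. Aqueous pKa was obtained by Yasuda–Shedlovsky extrapolation to 100% water, plotting psKa + log[H2O] against 1/ε.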

[11] = tested on: Rattus norvegicus; assay: Oral absorption study in rat plasma obtained from hepatic portal vein after 0.5 hours of administration of 3 mg/kg orally; assay type: functional, organism-based; set-up: dose 3 mg/kg; outline: as §3
[12] = tested on: Rattus norvegicus; assay: Oral absorption study in rat plasma obtained from cardiac blood samples after 2 hours of administration of 3 mg/kg orally; assay type: functional, organism-based; set-up: dose 3 mg/kg; outline: as §3
[13] = pKa value by potentiometric; assay type: physicochemical; outline: as §4

T1 sequence (P28222 whole entry): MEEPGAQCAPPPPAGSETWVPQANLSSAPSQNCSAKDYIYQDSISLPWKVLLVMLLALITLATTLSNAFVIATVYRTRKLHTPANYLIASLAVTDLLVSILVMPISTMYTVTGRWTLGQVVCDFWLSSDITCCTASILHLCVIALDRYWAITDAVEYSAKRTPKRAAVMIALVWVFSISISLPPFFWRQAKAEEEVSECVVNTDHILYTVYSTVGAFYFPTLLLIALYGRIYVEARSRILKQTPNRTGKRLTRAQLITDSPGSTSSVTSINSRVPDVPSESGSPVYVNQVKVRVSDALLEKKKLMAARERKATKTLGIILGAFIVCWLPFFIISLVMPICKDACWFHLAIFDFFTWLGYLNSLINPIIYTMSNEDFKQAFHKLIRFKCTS
T2 sequence (P28221 whole entry): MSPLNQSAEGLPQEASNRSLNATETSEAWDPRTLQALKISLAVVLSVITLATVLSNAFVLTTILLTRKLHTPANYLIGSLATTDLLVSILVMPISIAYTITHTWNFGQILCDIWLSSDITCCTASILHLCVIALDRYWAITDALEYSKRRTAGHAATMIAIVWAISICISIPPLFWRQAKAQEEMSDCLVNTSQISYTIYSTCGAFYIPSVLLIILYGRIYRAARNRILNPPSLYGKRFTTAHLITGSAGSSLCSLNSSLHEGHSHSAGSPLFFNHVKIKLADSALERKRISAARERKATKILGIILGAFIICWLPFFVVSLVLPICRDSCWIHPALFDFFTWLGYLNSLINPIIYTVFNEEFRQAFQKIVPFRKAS

Row | SMILES | IC50 [3] | Selectivity [5] | IC50 [6] | also measured
1 | CC(CN1CCN(CC(F)Cc2c[nH]c3ccc(-n4cnnc4)cc23)CC1)c1ccc(F)cc1 (stereo unspecified) | 0.31 µM | 310 | 0.001 µM | EC50 [1]: 1.7 µM; Efficacy [2]: 106%; EC50 [4]: 0.0016 µM; Efficacy [7]: 79%
2 | Fc1cccc(CCN2CCN(C[C@@H](F)Cc3c[nH]c4ccc(-n5cnnc5)cc34)CC2)c1 | 0.68 µM | 117 | 0.0058 µM | 
3 | CN(Cc1ccccc1)[C@H]1CCN(CCCc2c[nH]c3ccc(-n4cnnc4)cc23)C[C@@H]1F | 0.013 µM | 6 | 0.0021 µM | 
4 | CN(Cc1ccccc1)C1CCN(CC(F)Cc2c[nH]c3ccc(-n4cnnc4)cc23)CC1 (stereo unspecified) | 1.2 µM | 22 |  | EC50 [1]: 10.3 µM; Plasma concentration [8]: 2 ng/mL; Plasma concentration [9]: 217 ng/mL; pKa [10]: 8.5; Plasma concentration [11]: 57 ng/mL; Plasma concentration [12]: 10 ng/mL; Efficacy [7]: 59%
5 | CC(CN1CCN(CC(F)Cc2c[nH]c3ccc(-n4cnnc4)cc23)CC1)c1ccccc1F (stereo unspecified) | 0.38 µM | 380 | 0.001 µM | 
6 | Fc1ccc(CCN2CCN(CC(F)Cc3c[nH]c4ccc(-n5cnnc5)cc34)CC2)cc1 (stereo unspecified) | 0.54 µM | 98 | 0.0055 µM | 
7 | Fc1ccc(CCC2(F)CCN(CCCc3c[nH]c4ccc(-n5cnnc5)cc34)CC2)cc1 | 0.025 µM | 25 | 0.001 µM | 
8 | FC1(Cc2ccccc2)CCN(CCCc2c[nH]c3ccc(-n4cnnc4)cc23)CC1 | 0.015 µM | 17 | 0.0009 µM | EC50 [1]: 0.066 µM; Plasma concentration [8]: 52 ng/mL; Plasma concentration [9]: 273 ng/mL; EC50 [4]: 0.0004 µM; pKa [10]: 8.8; Plasma concentration [11]: 570 ng/mL; Plasma concentration [12]: 35 ng/mL; Efficacy [7]: 67%
9 | CC(CN1CCN(CC(F)(F)Cc2c[nH]c3ccc(-n4cnnc4)cc23)CC1)c1ccccc1 (stereo unspecified) | 1.8 µM | 290 | 0.0062 µM | EC50 [1]: 5.1 µM; Efficacy [2]: 123%; EC50 [4]: 0.016 µM; Efficacy [7]: 53%
10 | c1ccc(CN2CCN(CCCc3c[nH]c4ccc(-n5cnnc5)cc34)CC2)cc1 |  | 79 | 0.00014 µM | Plasma concentration [8]: 42 ng/mL; Plasma concentration [11]: 168 ng/mL; pKa [13]: 8.2
11 | Fc1cccc(CCN2CCN(CC(F)Cc3c[nH]c4ccc(-n5cnnc5)cc34)CC2)c1 (stereo in doubt; 25) [listing 1 of 2 here] | 1.2 µM |  | 0.0035 µM | EC50 [1]: 0.81 µM; EC50 [4]: 0.0038 µM
12 | Fc1cccc(CCN2CCN(CC(F)Cc3c[nH]c4ccc(-n5cnnc5)cc34)CC2)c1 (stereo in doubt; 28) [listing 1 of 2 here] | 1 µM |  | 0.0051 µM | 
13 | Fc1ccccc1CCN1CCN(CC(F)Cc2c[nH]c3ccc(-n4cnnc4)cc23)CC1 (stereo unspecified) | 0.52 µM | 111 | 0.0047 µM | 
14 | CN(Cc1ccccc1C(F)(F)F)[C@H]1CCN(CCCc2c[nH]c3ccc(-n4cnnc4)cc23)C[C@H]1F | 0.22 µM | 24 | 0.0093 µM | pKa [10]: 7.7
15 | CC(CC1(F)CCN(CCCc2c[nH]c3ccc(-n4cnnc4)cc23)CC1)c1ccccc1 (stereo unspecified) | 0.028 µM | 47 | 0.0006 µM | EC50 [1]: 0.51 µM; Efficacy [2]: 86%; EC50 [4]: 0.0026 µM; Efficacy [7]: 85%
16 | F[C@@H]1CN(CCCc2c[nH]c3ccc(-n4cnnc4)cc23)CC[C@@H]1NCc1ccccc1C(F)(F)F | 0.3 µM | 23 | 0.013 µM | 
17 | CC(CN1CCN(CC(F)(F)Cc2c[nH]c3ccc(-n4cnnc4)cc23)CC1)c1ccc(F)cc1 (stereo unspecified) | 1 µM | 556 | 0.0018 µM | 
18 | Fc1cccc(CCN2CCN(CC(F)Cc3c[nH]c4ccc(-n5cnnc5)cc34)CC2)c1 (stereo in doubt; 28) [listing 2 of 2 here] |  | 196 |  | 

Row | SMILES | IC50 [3] | Selectivity [5] | IC50 [6] | also measured
19 | CN(Cc1ccccc1)C1CCN(CC(F)(F)Cc2c[nH]c3ccc(-n4cnnc4)cc23)CC1 | 2.1 µM | 60 | 0.035 µM | 
20 | FC(F)(Cc1c[nH]c2ccc(-n3cnnc3)cc12)CN1CCC(CCc2ccccc2)CC1 | 5.8 µM | 104 | 0.056 µM | 
21 | Fc1cccc(CCC2(F)CCN(CCCc3c[nH]c4ccc(-n5cnnc5)cc34)CC2)c1 | 0.022 µM | 31 | 0.0007 µM | EC50 [1]: 0.44 µM; EC50 [4]: 0.005 µM; Efficacy [7]: 88%
22 | FC(F)(Cc1c[nH]c2ccc(-n3cnnc3)cc12)CN1CCC(COc2ccccc2)CC1 | 7.2 µM | 26 | 0.28 µM | 
23 | Fc1cccc(CC2(F)CCN(CCCc3c[nH]c4ccc(-n5cnnc5)cc34)CC2)c1 | 0.0053 µM | 13 | 0.0004 µM | 
24 | CN(Cc1ccccc1)[C@H]1CCN(CCCc2c[nH]c3ccc(-n4cnnc4)cc23)C[C@H]1F | 0.22 µM | 18 | 0.012 µM | Plasma concentration [8]: 2 ng/mL; Plasma concentration [9]: 136 ng/mL; pKa [10]: 8; Plasma concentration [11]: 216 ng/mL; Plasma concentration [12]: 3 ng/mL
25 | FC(Cc1c[nH]c2ccc(-n3cnnc3)cc12)CN1CCN(CCc2ccccc2)CC1 (stereo unspecified) | 0.93 µM | 137 | 0.0068 µM | 
26 | F[C@H]1CN(CCCc2c[nH]c3ccc(-n4cnnc4)cc23)CC[C@@H]1NCc1ccccc1C(F)(F)F | 0.17 µM | 34 | 0.005 µM | 
27 | FC(F)(Cc1c[nH]c2ccc(-n3cnnc3)cc12)CN1CCC(Cc2ccccc2)CC1 | 1.3 µM | 17 | 0.078 µM | pKa [10]: 6.7
28 | CC(CN1CCN(CC(F)Cc2c[nH]c3ccc(-n4cnnc4)cc23)CC1)c1cccc(F)c1 (stereo unspecified) | 0.28 µM | 311 | 0.0009 µM | EC50 [1]: 1.5 µM; Efficacy [2]: 112%; EC50 [4]: 0.0019 µM; Efficacy [7]: 87%
29 | FC(Cc1c[nH]c2ccc(-n3cnnc3)cc12)CN1CCC(OCc2ccccc2)CC1 (stereo unspecified) | 3 µM | 100 | 0.03 µM | 
30 | Fc1cccc(CCN2CCN(CC(F)Cc3c[nH]c4ccc(-n5cnnc5)cc34)CC2)c1 (stereo in doubt; 25) [listing 2 of 2 here] |  | 343 |  | Efficacy [7]: 25%
31 | Fc1ccccc1CCC1(F)CCN(CCCc2c[nH]c3ccc(-n4cnnc4)cc23)CC1 | 0.016 µM | 20 | 0.0008 µM | 
32 | OC(Cc1c[nH]c2ccc(-n3cnnc3)cc12)CN1CCN(Cc2ccccc2)CC1 (stereo unspecified) | 0.36 µM | 200 | 0.0018 µM | 
33 | CN(Cc1ccccc1C(F)(F)F)[C@H]1CCN(CCCc2c[nH]c3ccc(-n4cnnc4)cc23)C[C@@H]1F | 0.22 µM | 17 | 0.013 µM | pKa [10]: 6.9
34 | FC1(Cc2ccccc2C(F)(F)F)CCN(CCCc2c[nH]c3ccc(-n4cnnc4)cc23)CC1 | 0.014 µM | 47 | 0.0003 µM | EC50 [1]: 0.29 µM; Efficacy [2]: 61%; EC50 [4]: 0.0002 µM; Efficacy [7]: 91%
35 | Fc1ccccc1CC1(F)CCN(CCCc2c[nH]c3ccc(-n4cnnc4)cc23)CC1 | 0.0031 µM |  | 0.0001 µM | 
36 | FC1(CCc2ccccc2)CCN(CCCc2c[nH]c3ccc(-n4cnnc4)cc23)CC1 | 0.049 µM | 25 | 0.002 µM | 
